Test system: AGS
Experiment: Antiproliferative activity against human AGS assessed as growth inhibition after 48 hrs by SRB assay
Format: functional
Settings: not given
Outline: (§1)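 Cells kept in RPMI 1640 with 10% FBS, nonessential amino acids and penicillin/streptomycin, seeded and cultured overnight. Six wells fixed with 10% TCA at drug addition (T0). Compound exposure 48 h, then TCA fixation, 0.4% SRB in 1% acetic acid 10 min at room temperature, dye dissolved in 10 mM Tris base, OD 515 nm. Growth computed from T0, control and treated readings. GI50 is the concentration giving 50% growth inhibition. Doxorubicin served as positive control.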

`COc1cc([C@H]2Oc3cc(-c4cc(=O)c5c(O)cc(O)cc5o4)ccc3O[C@@H]2CO)cc(OC)c1O` and `COc1ccc2c(=O)cc(-c3cc(OC)c(OC)cc3O)oc2c1` [DIPLOTRIN C] cannot be ordered by GI50: 24.8 µM for the first, > 10 µM for the second.

First: COc1cccc2c1C(=O)c1c(O)c3c(c(O)c1C2=O)C[C@@](O)(C(=O)CO)C[C@@H]3O[C@H]1C[C@H](N)[C@H](O)[C@H](C)O1 [DOXORUBICIN]
Second: COc1ccc2c(c1O)COc1c-2oc2c(OC)c(OC)ccc2c1=O
The GI50 of the first is lower: 0.01 µM for the first, > 10 µM for the second.

First: COc1ccc(-c2oc3c(OC)c(OC)ccc3c(=O)c2OC)cc1O [DIPLOTRIN B]
Second: COc1cc(O)c(-c2oc3c(OC)c(OC)ccc3c(=O)c2OC)cc1O [DIPLOTRIN A]
The GI50 of the first is lower: 1.7 µM for the first, > 10 µM for the second.

Test system: PC-3
Experiment: Antiproliferative activity against human PC3 assessed as growth inhibition after 48 hrs by SRB assay
Format: functional
Settings: PC-3, 48 h
Outline: as §1

First: COc1cc([C@H]2Oc3cc(-c4cc(=O)c5c(O)cc(O)cc5o4)ccc3O[C@@H]2CO)cc(OC)c1O
Second: COc1ccc2c(=O)cc(-c3cc(OC)c(OC)cc3O)oc2c1 [DIPLOTRIN C]
The GI50 of the first is lower: 2.3 µM for the first, > 10 µM for the second.

First: COc1cccc2c1C(=O)c1c(O)c3c(c(O)c1C2=O)C[C@@](O)(C(=O)CO)C[C@@H]3O[C@H]1C[C@H](N)[C@H](O)[C@H](C)O1 [DOXORUBICIN]
Second: COc1ccc2c(c1O)COc1c-2oc2c(OC)c(OC)ccc2c1=O
The GI50 of the first is lower: 0.09 µM for the first, > 10 µM for the second.

`COc1ccc(-c2oc3c(OC)c(OC)ccc3c(=O)c2OC)cc1O` [DIPLOTRIN B] and `COc1cc(O)c(-c2oc3c(OC)c(OC)ccc3c(=O)c2OC)cc1O` [DIPLOTRIN A] cannot be ordered by GI50: 20.8 µM for the first, > 10 µM for the second.

Test system: HT-29
Experiment: Antiproliferative activity against human HT-29 assessed as growth inhibition after 48 hrs by SRB assay
Format: functional
Settings: HT-29, 48 h
Outline: as §1

First: COc1cc([C@H]2Oc3cc(-c4cc(=O)c5c(O)cc(O)cc5o4)ccc3O[C@@H]2CO)cc(OC)c1O
Second: COc1ccc2c(=O)cc(-c3cc(OC)c(OC)cc3O)oc2c1 [DIPLOTRIN C]
The GI50 of the first is lower: 4.1 µM for the first, > 10 µM for the second.

Compared with `COc1cccc2c1C(=O)c1c(O)c3c(c(O)c1C2=O)C[C@@](O)(C(=O)CO)C[C@@H]3O[C@H]1C[C@H](N)[C@H](O)[C@H](C)O1` [DOXORUBICIN], `COc1ccc2c(c1O)COc1c-2oc2c(OC)c(OC)ccc2c1=O` is higher in GI50: 0.12 µM for the first, > 10 µM for the second.

Going from `COc1ccc(-c2oc3c(OC)c(OC)ccc3c(=O)c2OC)cc1O` [DIPLOTRIN B] to `COc1cc(O)c(-c2oc3c(OC)c(OC)ccc3c(=O)c2OC)cc1O` [DIPLOTRIN A], the GI50 rises from 7.5 µM to > 10 µM.

Test system: A549
Experiment: Antiproliferative activity against human A549 assessed as growth inhibition after 48 hrs by SRB assay
Format: functional
Settings: A549, 48 h
Outline: as §1

`COc1cc([C@H]2Oc3cc(-c4cc(=O)c5c(O)cc(O)cc5o4)ccc3O[C@@H]2CO)cc(OC)c1O` and `COc1ccc2c(=O)cc(-c3cc(OC)c(OC)cc3O)oc2c1` [DIPLOTRIN C] cannot be ordered by GI50: 20.3 µM for the first, > 10 µM for the second.

Going from `COc1cccc2c1C(=O)c1c(O)c3c(c(O)c1C2=O)C[C@@](O)(C(=O)CO)C[C@@H]3O[C@H]1C[C@H](N)[C@H](O)[C@H](C)O1` [DOXORUBICIN] to `COc1ccc2c(c1O)COc1c-2oc2c(OC)c(OC)ccc2c1=O`, the GI50 rises from 0.27 µM to > 10 µM.

Going from `COc1ccc(-c2oc3c(OC)c(OC)ccc3c(=O)c2OC)cc1O` [DIPLOTRIN B] to `COc1cc(O)c(-c2oc3c(OC)c(OC)ccc3c(=O)c2OC)cc1O` [DIPLOTRIN A], the GI50 rises from 2.7 µM to > 10 µM.
